Drawing on ChEMBL document CHEMBL1154187, “Synthesis and biological evaluation of 2-heteroarylthioalkanoic acid analogues of clofibric acid as peroxisome proliferator-activated receptor alpha agonists” (J Med Chem, 2009), this text covers fold change (FC), EC50 and Activity for 29 compounds.

Calls of active or inactive are those of the source. No cut-off for these calls is given here.

Type in all cases: functional, cell-based
Test [1] concerns the target T1, Peroxisome proliferator-activated receptor alpha (Homo sapiens) (UniProt Q07869).
T1 sequence (whole entry): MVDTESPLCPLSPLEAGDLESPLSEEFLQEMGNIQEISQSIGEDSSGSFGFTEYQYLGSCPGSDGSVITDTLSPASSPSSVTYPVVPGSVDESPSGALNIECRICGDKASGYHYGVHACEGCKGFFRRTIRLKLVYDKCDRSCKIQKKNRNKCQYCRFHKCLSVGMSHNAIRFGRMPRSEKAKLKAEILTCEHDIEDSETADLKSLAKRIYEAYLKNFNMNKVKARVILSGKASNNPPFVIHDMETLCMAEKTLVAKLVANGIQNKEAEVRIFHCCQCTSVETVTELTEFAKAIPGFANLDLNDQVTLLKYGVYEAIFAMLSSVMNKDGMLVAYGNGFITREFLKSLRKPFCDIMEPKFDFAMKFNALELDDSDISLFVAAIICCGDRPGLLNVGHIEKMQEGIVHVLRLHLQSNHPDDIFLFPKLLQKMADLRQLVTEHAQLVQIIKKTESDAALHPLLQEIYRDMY
Nature of the test: Agonist activity at PPARalpha in human HepG2 cells assessed as increase in CPT1A mRNA expression at 150 uM after 48 hrs by RTqPCR relative to untreated control. Put shortly:
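HepG2 grown in DMEM + 10% FBS, 37 °C, 5% CO2; 1×10^6 cells seeded in six-well dishes, grown 24 h, then given ligand at 150 μM or DMSO vehicle for 48 h. Total RNA by TRIzol; SYBR Green RTqPCR, primers 150 nM final, 60 ng cDNA, 40 cycles. CPT1A normalized to cyclophilin and to vehicle-treated cells; mean ± SEM of four determinations in duplicate.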
(In general: Quantitative PCR measures a nucleic acid by following its amplification.)

Test [2] deals with T1, Peroxisome proliferator-activated receptor alpha (Homo sapiens). Description: Agonist activity at human PPARalpha expressed in HEK293 cells assessed as receptor transactivation at 150 uM by luciferase reporter gene assay relative to control. Put shortly:
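Cells co-transfected by calcium phosphate with human PPARα expression plasmid, luciferase reporter and renilla in serum-free medium. Ligand in DMSO (≤0.1% v/v final) added 6 h post-transfection at 150 μM. Luciferase normalized to renilla, expressed as fold activation over untreated cells; at least three separate experiments, mean ± SEM.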
In general terms: In a reporter assay the amount or activity of a reporter protein is the signal.

Test [3] has as its target T2, Peroxisome proliferator-activated receptor alpha (Homo sapiens, UniProt Q07869).
T2 sequence (Q07869 whole entry): T1 sequence (whole entry)
Description: Agonist activity at human PPARalpha expressed in HEK293 cells assessed as receptor transactivation at by luciferase reporter gene assay. Put shortly:
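Human PPARα reporter-gene transactivation: calcium phosphate co-transfection of receptor plasmid, luciferase reporter and renilla. Ligand in DMSO (≤0.1% v/v final) added 6 h after transfection at five concentrations, 1 to 150 μM. At least three separate experiments, ± SEM.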

On to `CC(C)(Oc1ccc(Cl)cc1)C(=O)O`, for which the fold change (FC) was determined as 2 in test [1] and 1.6 in test [2].

By EC50 is commonly meant the concentration at which the effect is half-maximal. In the case of `CC(C)(Sc1nc2ccc(Cl)cc2s1)C(=O)O`, the concentration giving a half-maximal response (EC50) in test [3] stood at 38.9 µM. For the same compound, the fold change (FC) in test [2] is 1.7.

For the compound `CCOc1ccc2nc(SC(C)(C)C(=O)O)sc2c1`, the EC50 in test [3] was 69.3 µM. Also, the fold change (FC) in test [2] worked out at 3.3.

As for `CC(C)(Sc1nc2cc(C(F)(F)F)ccc2s1)C(=O)O`, in test [2], the outcome was inactive.

As for `COc1ccc2sc(S[C@@H](C)C(=O)O)nc2c1`, in test [3], the EC50 was determined as 1.9 µM. For the same compound, the outcome in test [1] was Active. Also, the fold change (FC) in test [2] was 2.9.

`CC(Sc1nc2cc(C#N)ccc2s1)C(=O)O` (racemic): in test [2], the outcome was inactive.

In the case of `CC(C)(Sc1ccc(Cl)s1)C(=O)O`, the EC50 in test [3] came out at 1.8 µM. The fold change (FC) was 2 in test [1] and 2.8 in test [2].

Consider `CC(C)(Sc1nc2cc(C#N)ccc2s1)C(=O)O`, for which, in test [3], the EC50 stood at 46.3 µM. In test [2], the fold change (FC) amounted to 1.9.

For `CC(C)(Sc1nc2cc(Br)ccc2s1)C(=O)O`, the EC50 in test [3] was found to be 2.5 µM. In test [1], the outcome was Active. Further, the fold change (FC) in test [2] stood at 4.5.

In the case of `CC(Sc1nc2cc(Br)ccc2s1)C(=O)O` (racemic), the EC50 in test [3] was 9.3 µM. Further, the fold change (FC) in test [2] is 3.2.

Consider `COc1ccc2sc(S[C@H](C)C(=O)O)nc2c1`, for which the EC50 in test [3] amounted to 57.3 µM. In addition, the fold change (FC) in test [2] is 2.3.

Regarding `C[C@H](Sc1nc2cc(Cl)ccc2s1)C(=O)O`, the EC50 in test [3] was 55.9 µM. The fold change (FC) in test [2] stood at 2.6.

Take `CC(C)(Sc1nc2ccccc2s1)C(=O)O`: in test [2], the outcome was inactive.

On to `CC(Sc1nc2ccc(Br)cc2s1)C(=O)O` (racemic), for which the concentration giving a half-maximal response (EC50) in test [3] was 84.3 µM. In addition, the fold change (FC) in test [2] was 1.9.

With `CC(Sc1nc2cc(Cl)ccc2s1)C(=O)O` (racemic), the EC50 in test [3] was determined as 62.5 µM. The fold change (FC) in test [2] worked out at 3.4.

For the compound `O=C(O)C(Sc1nc2cc(Cl)ccc2s1)c1ccccc1` (racemic), the EC50 in test [3] came to 14.3 µM. In addition, the fold change (FC) in test [2] was 1.6.

`CCCC(Sc1nc2ccc(OCC)cc2s1)C(=O)O` (racemic): the half-maximal effective concentration (EC50) in test [3] was found to be 14.8 µM. Besides, the fold change (FC) in test [2] came to 4.7.

Turning to `CC(C)(Sc1nc2ccc(Br)cc2s1)C(=O)O`, in test [3], the concentration giving a half-maximal response (EC50) came to 45.8 µM. In addition, the fold change (FC) in test [2] is 2.6.

`CC(C)(Sc1nc2ccc(C(F)(F)F)cc2s1)C(=O)O`: in test [3], the 50% effective concentration (EC50) was determined as 36.1 µM. Also, in test [2], the fold change (FC) was 1.7.

`CC(C)(Sc1nc2ccc(C#N)cc2s1)C(=O)O`: in test [2], the outcome was inactive.

As to `CC(C)(Sc1cccs1)C(=O)O`, the outcome in test [2] was inactive.

Turning to `CC(C)(Sc1ccccn1)C(=O)O`, in test [2], the outcome was inactive.

For the compound `COc1ccc2sc(SC(C)(C)C(=O)O)nc2c1`, the EC50 in test [3] stood at 45.8 µM. Moreover, the fold change (FC) in test [2] worked out at 2.

For the compound `C[C@@H](Sc1nc2cc(Cl)ccc2s1)C(=O)O`, in test [3], the EC50 was determined as 73.5 µM. Also, in test [2], the fold change (FC) was 4.5.

Consider `CCOc1ccc2nc(SC(C)C(=O)O)sc2c1` (racemic), for which the concentration for a half-maximal effect (EC50) in test [3] was 9.8 µM. For the same compound, the fold change (FC) in test [2] was 2.6.

Consider `CCCCCCC(Sc1nc2cc(Cl)ccc2s1)C(=O)O` (racemic), for which the outcome in test [2] was inactive.

Turning to `CC(C)(Sc1nc2cc(Cl)ccc2s1)C(=O)O`, in test [3], the half-maximal effective concentration (EC50) was 35.9 µM. In addition, in test [2], the fold change (FC) came out at 1.6.

Regarding `COc1ccc2sc(SC(C)C(=O)O)nc2c1` (racemic), in test [3], the EC50 amounted to 33.3 µM. Moreover, the fold change (FC) in test [2] amounted to 2.9.

With `CCCC(Sc1nc2cc(Cl)ccc2s1)C(=O)O` (racemic), the EC50 in test [3] came out at 9.3 µM. Moreover, the fold change (FC) in test [2] came out at 2.7.
